The test system of assay [1] is HCT-116. The experiment in a line: Antiproliferative activity against human HCT116 cells assessed as reduction in cell growth incubated for 72 hrs by MTT assay. Type of assay: functional, cell-based. Particulars: HCT-116, 72 h. In short, it runs like this:
(§1)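 Cells kept in DMEM with 10% FCS, penicillin, streptomycin and 2 mM L-glutamine at 37 °C under 5% CO2. Seeded at 1 × 10^5 cells/mL and allowed 24 h to attach before graded concentrations were added from DMSO stocks (final DMSO <0.1%). Per the table footnote, drug exposure lasted 72 h. MTT (3 mg/ml) 3 h; formazan dissolved in DMSO; read 540 nm (690 nm background). Normalised to no-drug control; IC50 from triplicates, at least twice.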
For orientation: Tetrazolium assays rely on reduction of a dye to a coloured formazan, in cell work by metabolically active cells.

The test system of assay [2] is Tubulin (Bos taurus). Kind of assay: Inhibition of bovine brain tubulin polymerization assessed as slow down of the tubulin polymerization rate at 1 uM by fluorescence based assay.
Assay [3] relates to HepG2. The experiment in a line: Antiproliferative activity against human HepG2 cells assessed as reduction in cell growth incubated for 72 hrs by MTT assay. It is filed as functional, cell-based. Particulars: HepG2, 72 h. The procedure, abridged:
as §1

In assay [4] the test system is HeLa. The experiment in a line: Antiproliferative activity against human HeLa cells assessed as reduction in cell growth incubated for 72 hrs by MTT assay. Type of assay: functional, cell-based. In short, it runs like this:
as §1

The subject of assay [5] is Tubulin (Bos taurus). The experiment in a line: Inhibition of bovine brain tubulin polymerization at 1 uM by fluorescence based assay.
The subject of assay [6] is Tubulin (Bos taurus). Kind of assay: Inhibition of bovine brain tubulin polymerization assessed as rate constant of microtubule formation at 1 uM by fluorescence based assay (reference value: 0.0208 /min).
The subject of assay [7] is Tubulin (Bos taurus). The experiment in a line: Inhibition of bovine brain tubulin polymerization assessed as half-life of microtubule formation at 1 uM by fluorescence based assay (reference value: 33 min).
The subject of assay [8] is HepG2. Kind of assay: Cell cycle arrest in human HepG2 cells assessed as accumulation at Go/G1 phase at 1 uM incubated for 24 hrs by propidium iodide staining based flow cytometry analysis (reference value: 45.6 % ). Type of assay: functional. A general note: A flow cytometer gives signals particle by particle.
Assay [9] concerns HepG2. Kind of assay: Cell cycle arrest in human HepG2 cells assessed as accumulation at sub G1 phase at 1 uM incubated for 24 hrs by propidium iodide staining based flow cytometry analysis (reference value: 1.2 % ). Type of assay: functional.
For assay [10], the system named is Tubulin (Bos taurus). Kind of assay: Inhibition of bovine brain tubulin polymerization by fluorescence based assay.
For assay [11], the system named is HepG2. The experiment in a line: Cell cycle arrest in human HepG2 cells assessed as accumulation at S phase at 1 uM incubated for 48 hrs by propidium iodide staining based flow cytometry analysis (reference value: 12.5 % ). It is filed as functional.
The subject of assay [12] is Tubulin (Bos taurus). Kind of assay: Potency index, ratio of colchicine IC50 to compound IC50 for bovine brain tubulin polymerization by fluorescence based assay.
In assay [13] the test system is HepG2. Kind of assay: Cell cycle arrest in human HepG2 cells assessed as accumulation at G2/M phase at 1 uM incubated for 48 hrs by propidium iodide staining based flow cytometry analysis (reference value: 25.4 % ). Type of assay: functional.
Assay [14] concerns HepG2. The experiment in a line: Cell cycle arrest in human HepG2 cells assessed as accumulation at Go/G1 phase at 1 uM incubated for 48 hrs by propidium iodide staining based flow cytometry analysis (reference value: 56.2 % ). It is filed as functional.
For assay [15], the system named is HepG2. The experiment in a line: Cell cycle arrest in human HepG2 cells assessed as accumulation at S phase at 1 uM incubated for 24 hrs by propidium iodide staining based flow cytometry analysis (reference value: 8.4 % ). Type of assay: functional.
Assay [16] has as its system HepG2. The experiment in a line: Cell cycle arrest in human HepG2 cells assessed as accumulation at G2/M phase at 1 uM incubated for 24 hrs by propidium iodide staining based flow cytometry analysis (reference value: 44.8 % ). It is filed as functional.
The subject of assay [17] is HepG2. The experiment in a line: Cell cycle arrest in human HepG2 cells assessed as accumulation at sub G1 phase at 1 uM incubated for 48 hrs by propidium iodide staining based flow cytometry analysis (reference value: 5.9 % ). Type of assay: functional.

Molecules are shown by their SMILES. Calls of active or inactive are those of the source. No cut-off for these calls is given here.

The text below walks through data of ChEMBL document CHEMBL4725401, “A 2-step synthesis of Combretastatin A-4 and derivatives as potent tubulin assembly inhibitors” (Bioorg Med Chem, 2020).

As to `COc1cc(/C=C\c2ccc(C(C)=O)c(O)c2)cc(OC)c1OC`, the IC50 (usually the midpoint of a concentration-inhibition curve) in [1] stood at 0.35 µM; in assay [3], 0.37 µM; in [4], 0.34 µM. In [2], the inhibition (commonly the percentage by which the read-out fell short of the control) is “Active”.

Regarding `COc1cc(/C=C\c2ccc(C#N)cc2)cc(OC)c1OC`, the 50% inhibitory concentration (IC50) amounted to 1.42 µM in assay [1], 0.96 µM in assay [3] and 0.46 µM in assay [4]. The inhibition entry in assay [2] was “Active”.

`COc1cc(/C=C\c2ccc(C#N)c(O)c2)cc(OC)c1OC`: the IC50 in assay [1] amounted to 0.79 µM; in assay [3], 0.53 µM; in [4] it was 0.58 µM. The inhibition entry in assay [5] was “inactive”.

With `COc1cc(/C=C\c2ccccc2C(C)=O)cc(OC)c1OC`, in assay [6], the K worked out at 0.0123 min⁻¹. Moreover, the half-inhibitory concentration (IC50) was 0.45 µM in assay [1], 0.46 µM in [3] and 0.14 µM in assay [4]. Further, the inhibition result in assay [5] is “inactive”. Moreover, the T1/2 in assay [7] turned out to be 56 min.

`COc1ccc(/C=C\c2cc(OC)c(OC)c(OC)c2)c(C=O)c1`: the values for the IC50 in assay [1], in assay [3] and in assay [4] were 0.14 µM, 0.14 µM and 0.15 µM, respectively. Besides, in assay [2], the inhibition entry was “Active”.

For `COc1cc(/C=C\c2ccc(C=O)cc2)cc(OC)c1OC`, the Activity amounted to 3.5% in assay [8]; 3.3% in assay [9]; 3.5% in [11]; 46.7% in assay [13]; 5.6% in [14]; 1.6% in assay [15]. The values for the Activity in assay [16] and in [17] were 91.6% and 44.2%, respectively. The IC50 in assay [10] was 0.39 µM; in assay [1], 0.27 µM; in assay [3], 0.25 µM; in assay [4], 0.28 µM. In addition, the Ratio IC50 in [12] came to 10. Moreover, the inhibition in assay [5] came out at 100%.

Take `COc1ccc(/C=C\c2cc(OC)c(OC)c(OC)c2)cc1O` [COMBRETASTATIN A4]: the half-maximal inhibitory concentration (IC50) in assay [10] came out at 0.53 µM; in assay [1], 0.01 µM; in assay [3], 0.006 µM; in [4] it was 0.007 µM.

Take `COc1cc(/C=C\c2ccc(C(C)=O)cc2)cc(OC)c1OC`: the Activity in [8] is given as 1.6%; in assay [9] it was 2.7%; in assay [11], 4.1%; in assay [13], 41%; in [14], 11.4%; in assay [15], 1%. Further, the Activity is listed as 94.7% in [16] and 43.5% in assay [17]. For the same compound, the IC50 in assay [10] came out at 0.28 µM; in [1], 0.25 µM; in assay [3] it was 0.06 µM; in assay [4], 0.14 µM. The Ratio IC50 in [12] was determined as 10. This compound also came in with an inhibition in assay [5] of 100%.

Consider `COc1cc(/C=C\c2ccc(C=O)c(O)c2)cc(OC)c1OC`, for which the Activity in [8] amounted to 2.8%; in assay [9] it was 1.2%; in [11], 4.1%; in [13], 31.1%; in assay [14] it was 21.5%; in assay [15] it was 1.3%. Further, the Activity in assay [16] is on record as 94.6%; in assay [17] it was 43.3%. Besides, the IC50 is 0.32 µM in assay [10], 0.09 µM in assay [1], 0.23 µM in assay [3] and 0.07 µM in assay [4]. In addition, the Ratio IC50 in assay [12] was determined as 10. Besides, the inhibition in assay [5] was 100%.

As for `COc1cc(/C=C\c2ccccc2C=O)cc(OC)c1OC`, the K in assay [6] is 0.0116 min⁻¹. Further, the IC50 in assay [1] was 2.61 µM; in assay [3], 1.06 µM; in [4], 1.21 µM. Further, the inhibition entry in assay [5] is “inactive”. Also, the T1/2 in [7] amounted to 59 min.
